From article PMC4235313 (Chemistry (Weinheim an Der Bergstrasse, Germany), 2013)

Molecular target: T1, S. aureus PBP2 (Staphylococcus aureus, UniProt Q9R744)
T1 sequence (Q9R744 1-727): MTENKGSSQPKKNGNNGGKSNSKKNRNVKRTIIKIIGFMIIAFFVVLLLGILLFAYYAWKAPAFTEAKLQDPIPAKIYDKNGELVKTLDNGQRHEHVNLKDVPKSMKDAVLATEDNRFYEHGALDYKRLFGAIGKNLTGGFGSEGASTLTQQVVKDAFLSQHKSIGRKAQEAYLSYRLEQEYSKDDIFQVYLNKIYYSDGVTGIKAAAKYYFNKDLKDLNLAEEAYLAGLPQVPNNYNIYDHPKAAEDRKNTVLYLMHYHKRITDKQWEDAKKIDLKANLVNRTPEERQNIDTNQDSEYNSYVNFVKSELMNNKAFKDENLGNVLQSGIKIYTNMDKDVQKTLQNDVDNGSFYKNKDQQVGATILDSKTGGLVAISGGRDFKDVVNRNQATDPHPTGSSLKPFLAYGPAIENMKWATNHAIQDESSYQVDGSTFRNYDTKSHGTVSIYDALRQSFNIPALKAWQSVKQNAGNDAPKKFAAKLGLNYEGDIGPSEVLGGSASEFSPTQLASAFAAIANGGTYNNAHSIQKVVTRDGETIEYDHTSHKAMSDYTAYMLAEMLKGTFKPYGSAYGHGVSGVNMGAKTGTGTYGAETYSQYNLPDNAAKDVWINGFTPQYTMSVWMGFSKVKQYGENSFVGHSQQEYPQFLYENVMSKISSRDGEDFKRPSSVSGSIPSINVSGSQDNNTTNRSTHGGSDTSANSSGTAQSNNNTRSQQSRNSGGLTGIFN
Type: biochemical, Staphylococcus aureus RN4220
Conditions: for suppression of the peptidoglycan polymerization (in words): susceptible (normal lipid II analogue) and resistant (depsi-lipid II analogue) models of the PBP2 reaction, Figure 6
How it was run: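 N-terminal His6 S. aureus PBP2 (gene from RN4220 genomic DNA), expressed in E. coli BL21(DE3)pLysS, Ni-NTA and gel-filtration purified; 30 μg/mL in 50 mM HEPES pH 7.0, 18 mM MnCl2, 10% DMSO. Test compound series started with 4 μM [14C]-C35-lipid II or [14C]-C35-depsi-lipid II analogue, 30 °C, 4 min; SDS stop; cellulose TLC; phosphorimaging of polymerised product.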

| Compound | suppression of the peptidoglycan polymerization (in words) | IC50 [nM] |
| --- | --- | --- |
| moenomycin | suppressed the peptidoglycan polymerization regardless of the use of normal or depsi-lipid II analogues | – |
| CN[C@H](CC(C)C)C(=O)N[C@H]1C(=O)N[C@@H](CC(N)=O)C(=O)N[C@H]2C(=O)N[C@H]3C(=O)N[C@H](C(=O)N[C@H](C(=O)O)c4cc(O)cc(O)c4-c4cc3ccc4O)[C@H](O)c3ccc(c(Cl)c3)Oc3cc2cc(c3O[C@@H]2O[C@H](CO)[C@@H](O)[C@H](O)[C@H]2O[C@H]2C[C@](C)(N)[C@H](O)[C@H](C)O2)Oc2ccc(cc2Cl)[C@H]1O [vancomycin] | suppressed the peptidoglycan polymerization only when normal lipid II analogue was used | 1520 |
